# According to ChEMBL document CHEMBL1138547, “Synthesis, biological evaluation and 2D-QSAR analysis of benzoxazoles as antimicrobial agents” (2009):
# What was measured:
# Assay type in all cases: functional
# [1] = tested on: Klebsiella pneumoniae; assay: Antimicrobial activity against multidrug-resistant Klebsiella pneumoniae after 24 hrs
# Procedure, shortened: (§1)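 Twofold serial broth dilution in Mueller-Hinton broth. MHB was used both to dilute the bacterial suspension and for the twofold compound dilutions, giving 10^3 cfu/ml bacteria per well after inoculation. Solvent, medium and organism-only wells served as controls. Each organism was run in triplicate.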
# [2] = tested on: Bacillus subtilis; assay: Antimicrobial activity against Bacillus subtilis ATCC 6633 after 24 hrs; conditions: for MIC: Bacillus subtilis, ATCC 6633, 24 h
# Procedure, shortened: (§2)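 MIC by twofold serial dilution in Mueller-Hinton broth (MHB); MHB also used to dilute the bacterial suspension. Wells held 10^3 cfu/ml bacteria after inoculation. Controls: 80% DMSO, 20% EtOH, methanol, DMSO, PBS, organism alone and medium alone. Triplicate in each run. MIC taken as the lowest concentration completely inhibiting macroscopic growth.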
# [3] = tested on: Candida albicans; assay: Antimicrobial activity against Candida albicans ATCC 10231 after 24 to 48 hrs
# Procedure, shortened: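 Twofold serial dilution following CLSI M27-A. Yeast suspension made at 10^4 cfu/ml by diluting a fresh culture at McFarland 0.5 (10^6 cfu/ml). Inoculated into the diluted compound, incubated at 35 °C in a humid chamber, read after 48 h. Triplicate in each run. MIC is the lowest concentration completely inhibiting macroscopic growth.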
# [4] = tested on: Bacillus subtilis; assay: Antimicrobial activity against ceftriazone-resistant Bacillus subtilis after 24 hrs; procedure, shortened: as §1
# [5] = tested on: Pseudomonas aeruginosa; assay: Antimicrobial activity against Pseudomonas aeruginosa ATCC […] after 24 hrs; procedure, shortened: as §2
# [6] = tested on: Escherichia coli; assay: Antimicrobial activity against Escherichia coli ATCC 25922 after 24 hrs; conditions: ATCC 25922, 24 h; procedure, shortened: as §2
# [7] = tested on: Klebsiella pneumoniae; assay: Antimicrobial activity against Klebsiella pneumoniae RSHM 574 after 24 hrs; conditions: RSHM 574, 24 h; procedure, shortened: as §2
# [8] = tested on: Escherichia coli; assay: Antimicrobial activity against multidrug-resistant Escherichia coli after 24 hrs; procedure, shortened: as §1
# [9] = tested on: Staphylococcus aureus; assay: Antimicrobial activity against Staphylococcus aureus ATCC 25923 after 24 hrs; conditions: ATCC 25923, 24 h; procedure, shortened: as §1
# [10] = tested on: Candida albicans; assay: Antimicrobial activity against multidrug-resistant Candida albicans isolates after 24 to 48 hrs
# Procedure, shortened: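 Yeast broth microdilution following CLSI M27-A, with Sabouraud dextrose medium noted for antifungal assays. Fresh cultures at McFarland 0.5 (10^6 cfu/ml) were diluted to 10^4 cfu/ml and inoculated into twofold compound dilutions. Trays were incubated at 35 °C in a humid chamber and read at 48 h, in triplicate. MIC was the lowest concentration giving complete macroscopic growth inhibition.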
# [11] = tested on: Staphylococcus aureus; assay: Antimicrobial activity against multidrug-resistant Staphylococcus aureus after 24 hrs; procedure, shortened: as §1
Structure (SMILES),MIC [1],log(1/C) [2],MIC [2],MIC [3],MIC [4],MIC [5],MIC [6],MIC [7],MIC [8],MIC [9],MIC [10],MIC [11]
CCc1ccc(-c2nc3ccc(N)cc3o2)cc1,100 µg/mL,3.678,50 µg/mL,50 µg/mL,100 µg/mL,50 µg/mL,50 µg/mL,50 µg/mL,100 µg/mL,100 µg/mL,50 µg/mL,100 µg/mL
Nc1ccc2nc(Cc3ccc(Cl)cc3)oc2c1,100 µg/mL,4.32,12.5 µg/mL,50 µg/mL,25 µg/mL,25 µg/mL,50 µg/mL,50 µg/mL,100 µg/mL,100 µg/mL,50 µg/mL,100 µg/mL
Cc1ccc(Cc2nc3cc([N+](=O)[O-])ccc3o2)cc1,50 µg/mL,3.73,50 µg/mL,50 µg/mL,50 µg/mL,50 µg/mL,50 µg/mL,50 µg/mL,50 µg/mL,50 µg/mL,25 µg/mL,50 µg/mL
CCc1ccc(-c2nc3cc([N+](=O)[O-])ccc3o2)cc1,100 µg/mL,3.73,50 µg/mL,50 µg/mL,25 µg/mL,50 µg/mL,50 µg/mL,50 µg/mL,100 µg/mL,100 µg/mL,100 µg/mL,100 µg/mL
Nc1ccc2nc(Cc3ccc(Br)cc3)oc2c1,100 µg/mL,4.084,25 µg/mL,50 µg/mL,50 µg/mL,50 µg/mL,50 µg/mL,50 µg/mL,100 µg/mL,100 µg/mL,100 µg/mL,100 µg/mL
Nc1ccc2oc(-c3ccccc3)nc2c1,100 µg/mL,4.226,12.5 µg/mL,100 µg/mL,50 µg/mL,50 µg/mL,50 µg/mL,50 µg/mL,50 µg/mL,100 µg/mL,50 µg/mL,100 µg/mL
O=[N+]([O-])c1ccc2nc(-c3ccc(Br)cc3)oc2c1,100 µg/mL,4.407,12.5 µg/mL,100 µg/mL,50 µg/mL,50 µg/mL,50 µg/mL,50 µg/mL,25 µg/mL,100 µg/mL,50 µg/mL,400 µg/mL
O=[N+]([O-])c1ccc2nc(Cc3ccc(F)cc3)oc2c1,100 µg/mL,4.338,12.5 µg/mL,100 µg/mL,100 µg/mL,50 µg/mL,50 µg/mL,50 µg/mL,50 µg/mL,100 µg/mL,50 µg/mL,100 µg/mL
O=[N+]([O-])c1ccc2nc(Cc3ccc(Cl)cc3)oc2c1,100 µg/mL,4.364,12.5 µg/mL,100 µg/mL,25 µg/mL,25 µg/mL,50 µg/mL,50 µg/mL,100 µg/mL,200 µg/mL,50 µg/mL,100 µg/mL
Nc1ccc2oc(Cc3ccc(F)cc3)nc2c1,100 µg/mL,3.685,50 µg/mL,100 µg/mL,50 µg/mL,50 µg/mL,50 µg/mL,50 µg/mL,25 µg/mL,200 µg/mL,50 µg/mL,100 µg/mL
